target: Hypoxia-inducible factor 1-alpha (Homo sapiens) (UniProt Q16665); test: Inhibition of HIF1alpha transcriptional activity in hypoxia-induced human HCCLM3 cells co-transfected with luciferase reporter plasmid containing five copies of HREs and pRL-SV40 plasmid encoding Renilla luciferase at 10 uM incubated with compound under normoxia for 1 hr followed by hypoxia induction and measured after 24 hrs by HRE-dependent dual luciferase reporter gene assay relative to control
Summary of the method: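 LM3 cells co-transfected with firefly luciferase reporter carrying five HRE copies plus pRL-SV40 Renilla plasmid; after transfection treated and kept under hypoxia; firefly luminescence normalized to Renilla. Single-point inhibition rate at 10 μM; IC50 for selected compounds.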

Hypoxia-inducible factor 1-alpha (Homo sapiens), sequence (Q16665 whole entry, looked up): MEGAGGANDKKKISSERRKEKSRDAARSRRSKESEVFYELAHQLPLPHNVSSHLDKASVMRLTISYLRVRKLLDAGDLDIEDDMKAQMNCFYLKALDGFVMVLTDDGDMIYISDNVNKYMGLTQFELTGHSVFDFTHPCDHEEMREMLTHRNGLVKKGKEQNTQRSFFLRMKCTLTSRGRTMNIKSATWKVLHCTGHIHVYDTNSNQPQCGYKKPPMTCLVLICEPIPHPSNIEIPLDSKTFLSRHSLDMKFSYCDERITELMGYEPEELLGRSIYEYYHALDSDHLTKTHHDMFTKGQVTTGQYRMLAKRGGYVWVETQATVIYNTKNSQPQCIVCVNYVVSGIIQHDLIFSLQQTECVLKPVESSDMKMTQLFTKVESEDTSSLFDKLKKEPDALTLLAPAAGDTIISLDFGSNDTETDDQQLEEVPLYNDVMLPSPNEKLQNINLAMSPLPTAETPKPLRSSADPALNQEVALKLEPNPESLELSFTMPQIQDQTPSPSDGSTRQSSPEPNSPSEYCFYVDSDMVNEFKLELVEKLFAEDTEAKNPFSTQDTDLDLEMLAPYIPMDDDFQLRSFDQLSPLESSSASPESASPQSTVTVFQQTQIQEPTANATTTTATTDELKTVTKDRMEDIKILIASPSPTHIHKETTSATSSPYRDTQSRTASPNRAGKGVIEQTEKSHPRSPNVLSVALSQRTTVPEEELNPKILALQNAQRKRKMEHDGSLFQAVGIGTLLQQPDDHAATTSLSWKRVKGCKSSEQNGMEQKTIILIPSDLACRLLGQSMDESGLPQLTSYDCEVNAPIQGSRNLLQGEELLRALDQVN

| SMILES | inhibition [%] |
| --- | --- |
| O=C(NCCc1ccccc1F)c1ccc(-c2ccccc2O)cn1 | 43.6 |
| O=C(NCCc1ccccc1Cl)c1ccc(-c2ccccc2)nc1 | 45.1 |
| Cc1ccc(C(=O)NCCc2ccncc2)o1 | 12.8 |
| O=C(NCCc1ccccc1F)c1ccc(-c2ccco2)cn1 | 57.2 |
| O=C(NCCc1ccncc1)c1csc(-c2cccnc2)n1 | 33.9 |
| O=C(NCCc1ccccc1Cl)c1ncc(-c2ccccc2)o1 | 52.3 |
| Cc1nc(C(=O)NCCc2ccc(Cl)cc2)cs1 | 0.6 |
| O=C(NCCc1ccccc1Cl)c1nc(-c2ccccc2)no1 | 44.1 |
| Cc1nc(C(=O)NCc2ccccc2)cs1 | 3.1 |
| O=C(NCCc1ccncc1)c1coc(-c2ccccc2)n1 | 38.7 |
| Cc1nc(C(=O)NCCc2ccncc2)cs1 | 31.3 |
| O=C(NCCc1cccc(F)c1)c1ccc(-c2ccccc2)cn1 | 58.7 |
| O=C(NCCc1ccccc1Cl)c1noc(-c2ccccc2)n1 | 40.5 |
| Cc1nc(C(=O)NCCCc2ccccc2)cs1 | 6.5 |
| O=C(NCCc1ccncc1)c1ccc(-c2ccccc2)nc1 | 47.4 |
| Cc1nc(C(=O)NCCc2ccccn2)cs1 | 5.1 |
| Cc1nc(C(=O)NCCc2ccccc2Cl)cs1 | 42.7 |
| Cc1nc(C(=O)NCCc2cccc(Cl)c2)cs1 | 1.2 |
| N#Cc1cccc(-c2ccc(C(=O)NCCc3ccccc3F)nc2)c1 | 44.5 |
| O=C(NCCc1ccccc1F)c1ccc(-c2cccc(F)c2)cn1 | 55.3 |
| O=C(NCCc1ccccc1F)c1ccc(-c2cccc(O)c2)cn1 | 0.3 |
| O=C(NCCc1ccncc1)c1noc(-c2ccccc2)n1 | 49.7 |
| O=C(NCCc1ccc(Cl)cc1)c1ccc(-c2ccccc2)cn1 | 58.2 |
| O=C(NCCc1ccccc1Cl)c1csc(-c2ccncc2)n1 | 18.4 |
| COc1ccc(-c2ccc(C(=O)NCCc3ccccc3F)nc2)cc1 | 45.6 |
| COc1cccc(-c2ccc(C(=O)NCCc3ccccc3F)nc2)c1 | 53.8 |

| SMILES | inhibition [%] |
| --- | --- |
| O=C(NCCc1ccccn1)c1ccc(-c2ccccc2)cn1 | 43.7 |
| O=C(NCCc1ccncc1)c1nc(-c2ccccc2)no1 | 36.9 |
| O=C(NCCc1ccccc1Cl)c1csc(-c2ccccc2)n1 | 54.1 |
| O=C(NCCc1ccccc1Cl)c1coc(-c2ccccc2)n1 | 51.4 |
| O=C(NCCc1ccccc1Cl)c1nnc(-c2ccccc2)o1 | 41.8 |
| O=C(NCCc1ccncc1)c1csc(-c2ccccc2)n1 | 48.7 |
| O=C(NCCc1ccncc1)c1ccc(-c2ccccc2)cc1 | 42 |
| O=C(NCCc1ccccc1Cl)c1cc(-c2ccccc2)ncn1 | 56.7 |
| O=C(NCCc1ccccc1F)c1ccc(-c2ccc(F)cc2)cn1 | 41.2 |
| Cc1ccc(C(=O)NCCc2ccncc2)cc1 | 3.1 |
| O=C(NCCc1ccccc1F)c1ccc(-c2ccc(O)cc2)cn1 | 33.2 |
| O=C(NCCc1ccccc1Cl)c1csc(-c2cccnc2)n1 | 21.6 |
| Cc1cccc(C(=O)NCCc2ccccc2Cl)n1 | 37.3 |
| N#Cc1ccc(-c2ccc(C(=O)NCCc3ccccc3F)nc2)cc1 | 13.1 |
| Cc1ccc(CCNC(=O)c2ccc(-c3ccccc3)cn2)cc1 | 31.8 |
| O=C(NCCc1ccc([N+](=O)[O-])cc1)c1ccc(-c2ccccc2)cn1 | 40.2 |
| Cc1nc(C(=O)NCCc2cccnc2)cs1 | 2.4 |
| O=C(NCCc1ccccc1F)c1ccc(-c2ccncc2)cn1 | 57.5 |
| O=C(NCCc1ccncc1)c1ncc(-c2ccccc2)o1 | 53.5 |
| Cc1ccc(C(=O)NCCc2ccccc2Cl)cc1 | 45.3 |
| O=C(NCCc1ccc(F)cc1)c1ccc(-c2ccccc2)cn1 | 46.1 |
| Cc1cccc(C(=O)NCCc2ccncc2)n1 | 36.4 |
| Cc1ccc(C(=O)NCCc2ccccc2Cl)o1 | 17.4 |
| O=C(NCCc1cccnc1)c1ccc(-c2ccccc2)cn1 | 44.5 |
| O=C(NCCc1ccc(O)cc1)c1ccc(-c2ccccc2)cn1 | 36.9 |
| O=C(NCCc1ccncc1)c1csc(-c2ccncc2)n1 | 19.9 |

Reference: ChEMBL document CHEMBL4354811, “Discovery of Novel Aryl Carboxamide Derivatives as Hypoxia-Inducible Factor 1α Signaling Inhibitors with Potent Activities of Anticancer Metastasis” (J Med Chem, 2019)
